Source: ChEMBL document CHEMBL4316645, “Phenolic C-Glycosides and Aglycones from Marine-Derived Aspergillus sp. and Their Anti-Inflammatory Activities” (J Nat Prod, 2019)
Activity calls are given as the source filed them. The rule behind the calls is not given here.

Experiments:
RAW264.7 [1] = assay: Inhibition of LPS-induced nitric oxide production in mouse RAW264.7 cells preincubated for 2 hrs followed by LPS-stimulation and measured after 12 hrs by Griess assay; format: functional, cell-based
Outline: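 RAW264.7 cells seeded at 2 × 10^5 cells/well and preincubated 24 h, then treated 2 h with test compounds from 40 to 0.5 μM, then stimulated with LPS (1 μg/mL) for 12 h. Supernatant spun at 16 000 rpm for 20 min, mixed with Griess reagent (0.1% naphthyl ethylenediamine dihydrochloride, 1% sulfanilamide, 2% phosphoric acid) for 10 min at rt, read at 540 nm. Means of three independent experiments.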

RAW264.7 [2] = assay: Antiinflammatory activity in mouse RAW264.7 cells assessed as inhibition of LPS-induced IL-6 production preincubated for 2 hrs followed by LPS-stimulation and measured after 12 hrs by ELISA; format: functional, cell-based
Outline: (§1)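 Cells seeded at 2 × 10^5 cells/well and preincubated 24 h. They were pretreated 2 h with compound, then given LPS (1 μg/mL) for 12 h. IL-1β and IL-6 in the culture medium were measured by ELISA. Data are mean ± SD (n = 3), analysed by one-way ANOVA with Tukey's test against the LPS-only group.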

RAW264.7 [3] = assay: Antiinflammatory activity in mouse RAW264.7 cells assessed as inhibition of LPS-induced IL-1beta production preincubated for 2 hrs followed by LPS-stimulation and measured after 12 hrs by ELISA; format: functional, cell-based; outline: as §1
RAW264.7 [4] = assay: Antiinflammatory activity in mouse RAW264.7 cells assessed as inhibition of LPS-induced COX2 expression at 5 to 10 uM preincubated for 2 hrs followed by LPS-stimulation and measured after 12 hrs by Western blot analysis; format: functional, cell-based
Outline: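 After 2 h compound pretreatment and 12 h LPS (1 μg/mL), cells were lysed in 20 mM Tris HCl pH 7.4 with protease inhibitors, and protein was quantified. Lysates were run on SDS-PAGE, transferred to PVDF, and blocked in PBS/0.1% Tween 20/5% skim milk for 1 h at rt. Blots were probed overnight at 4 °C for COX-2 and β-actin, developed by chemiluminescence, and bands quantified by densitometry. Mean ± SD, n = 3.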

[5] = target: Transcription factor p65 (Mus musculus) (UniProt Q04207); assay: Inhibition of NFkappaB p65 nuclear translocation in LPS-stimulated mouse RAW264.7 cells at 5 to 10 uM preincubated for 2 hrs followed by LPS-stimulation and measured after 12 hrs by DAPI staining based fluorescence microscopic analysis; format: cell-based
Sequence of Transcription factor p65 (Mus musculus) (Q04207 whole entry): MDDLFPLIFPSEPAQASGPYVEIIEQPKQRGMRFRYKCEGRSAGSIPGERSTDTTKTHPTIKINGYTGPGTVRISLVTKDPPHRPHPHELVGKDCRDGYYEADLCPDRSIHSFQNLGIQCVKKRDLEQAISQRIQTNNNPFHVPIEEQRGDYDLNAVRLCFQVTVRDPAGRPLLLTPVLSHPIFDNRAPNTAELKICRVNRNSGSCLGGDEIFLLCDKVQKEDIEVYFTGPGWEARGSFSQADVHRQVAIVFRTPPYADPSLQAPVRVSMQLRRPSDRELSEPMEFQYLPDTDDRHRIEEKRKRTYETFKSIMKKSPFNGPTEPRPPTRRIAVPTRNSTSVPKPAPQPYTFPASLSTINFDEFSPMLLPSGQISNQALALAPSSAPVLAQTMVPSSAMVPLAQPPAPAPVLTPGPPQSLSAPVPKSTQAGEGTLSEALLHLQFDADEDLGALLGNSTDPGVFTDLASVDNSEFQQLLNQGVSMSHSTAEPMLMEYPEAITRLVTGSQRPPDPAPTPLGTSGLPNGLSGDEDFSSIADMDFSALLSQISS
Outline: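 Cells were fixed in 4% paraformaldehyde for 20 min and permeabilized with 0.2% Triton X-100 for 30 min. After 5% BSA block for 1 h, they were given anti-p65 primary overnight at 4 °C, then Alexa Fluor 594 secondary (1:500) for 1 h at rt. DAPI (5 μg/mL) was applied 30 min at 37 °C. Imaging used fluorescence microscopy, ex/em 590/617 nm for p65 and 360/450 nm for DAPI.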

SMILES: CCC/C=C/C=C\CCc1cc(O)c([C@@H]2O[C@H](CO)[C@@H](O)[C@H](O)[C@H]2O)c(O)c1
- IC50 (RAW264.7 [1]): > 40 µM

SMILES: CCC/C=C/C=C\CCc1cc(O)cc(O)c1
- IC50 (RAW264.7 [1]): 28 µM

SMILES: CCC/C=C/C=C/CCc1cc(O)c([C@@H]2O[C@H](CO)[C@@H](O)[C@H](O)[C@H]2O)c(O)c1
- IC50 (RAW264.7 [1]): > 40 µM

SMILES: CC/C=C/C=C/CCc1cc(O)c([C@@H]2O[C@H](CO)[C@@H](O)[C@H](O)[C@H]2O)c(O)c1C(=O)OC
- IC50 (RAW264.7 [1]): 19 µM

SMILES: CCC/C=C/C=C/CCc1cc(O)c([C@@H]2O[C@H](CO)[C@@H](O)[C@H](O)[C@H]2O)c(O)c1C(=O)OC
- IC50 (RAW264.7 [1]): > 40 µM

SMILES: CCC/C=C/C=C\CCc1cc(O)c([C@@H]2O[C@H](CO)[C@@H](O)[C@H](O)[C@H]2O)c(O)c1C(=O)OC
- IC50 (RAW264.7 [1]): > 40 µM

SMILES: CCC/C=C/C=C/CCc1cc(O)cc(O)c1C(=O)O
- IC50 (RAW264.7 [1]): 9.9 µM

SMILES: CCC/C=C/C=C/C1Cc2cc(O)cc(O)c2C(=O)O1 (configuration not stated)
- IC50 (RAW264.7 [1]): 17 µM

SMILES: CCC/C=C\C=C\CCc1cc(O)c([C@@H]2O[C@H](CO)[C@@H](O)[C@H](O)[C@H]2O)c(O)c1
- IC50 (RAW264.7 [1]): 30 µM

SMILES: C/C=C/C=C/CCc1cc(O)c([C@@H]2O[C@H](CO)[C@@H](O)[C@H](O)[C@H]2O)c(O)c1C(=O)OC
- IC50 (RAW264.7 [1]): > 40 µM

SMILES: CCC/C=C/C=C/CCc1cc(O)c([C@@H]2O[C@H](CO)[C@@H](O)[C@H](O)[C@H]2O)c(O)c1C(=O)OCC
- IC50 (RAW264.7 [1]): 15 µM

SMILES: CCC/C=C/C=C/CCc1cc(O)cc(O)c1
- IC50 (RAW264.7 [1]): 6 µM
- inhibition (RAW264.7 [2]): Dose-dependent effect
- inhibition (RAW264.7 [3]): Dose-dependent effect
- inhibition (RAW264.7 [4]): Active
- inhibition [5]: Active

SMILES: CCC/C=C\C=C\CCc1cc(O)c([C@@H]2O[C@H](CO)[C@@H](O)[C@H](O)[C@H]2O)c(O)c1C(=O)OC
- IC50 (RAW264.7 [1]): 14 µM
